NF-kB expr up – activators of NF-kB expression in neurons, primary screen, cell-based, HTS; human neuronal cells, NF-kB reporter expression; stronger effect = higher value; fold change at 12.5 µM; 190,000 tested, 1.6% active; in the data active = fold change above about 3.3
STAT1 blocker – STAT1 signaling inhibitors, primary screen, cell-based, HTS, luciferase reporter | AID 920, 2007 | 200,000 tested, 0.35% active | inhibition, % at 5.5 µM | NIH 3T3 STAT1-luciferase reporter, IFN-gamma, luminescence;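 active = inhibition above a set limit, the mean inhibition across all tested compounds plus 3 SD, cut at about 34% in these data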;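 note: 0% = IFN-gamma with DMSO and 100% = IFN-gamma with 300 µM nifuroxazide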
STAT3 blocker – IL-6 driven STAT3 reporter inhibitors, primary screen, U3A cells, luciferase, luminescence, MLSCN library. IL-6 STAT3-luciferase reporter; host cell line lacks STAT1. inhibition, % at 5.5 µM. 190,000 tested, 0.89% active. AID 862, 2007;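 active = inhibition above the mean inhibition across all screened compounds plus 3 SD, cut at about 44% in these data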;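 note: 0% = DMSO only wells and 100% = 100 µM nifuroxazide control wells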
STAT1 act – STAT1 signaling activators, primary screen, cell-based, HTS, luciferase reporter | activation (% of control), % at 5.5 µM | 200,000 tested, 2.6% active | NIH 3T3 STAT1-luciferase reporter, IFN-gamma, luminescence; 100% = IFN-gamma alone, no compound;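 active = activation above the screen-wide mean activation plus 3 SD, cut at about 130% in these data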;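 note: raw ratio to IFN-gamma control signal so 100% means no change and 0% no light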
APP 5'UTR act – activators of APP 5'UTR luciferase reporter, primary screen, SH-SY5Y cells. SH-SY5Y APP 5'UTR luciferase reporter, luminescence; zero percent = DMSO vehicle wells. activation, % at 2 µM. 190,000 tested, 1% active. AID 1276, 2008;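 active = activation above a set limit, based on mean plus 3 SD of controls, cut at about 140% in these data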
STAT3 act – IL-6 driven STAT3 reporter potentiators, primary screen, U3A cells, luciferase, luminescence, MLSCN library | IL-6 STAT3-luciferase reporter; 100% = signal with IL-6 EC80 alone | 190,000 tested, 0.91% active | activation (% of control), % at 5.6 µM;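 active = activation above the screen-wide mean of compound activation plus 3 SD, cut at about 130% in these data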;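 note: 0% = background luminescence of wells with medium and substrate only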
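Material: human STAT1-deficient U3A cells with stable STAT3-luciferase reporter / Probe or stimulus: IL-6 stimulus at 33 ng/mL final / Schedule: 1 h compound pre-exposure, 6 h IL-6 stimulation, 37 °C / Technique: luminescence / Read-out basis: percent of IL-6-only median luminescence / Control set: IL-6-only high control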
Active calls of the source: *; . = no result shown. Most compounds without a hit are left out; they make up all but 5.1% or so of the library.

SMILES | NF-kB expr up | STAT1 blocker | STAT3 blocker | STAT1 act | APP 5'UTR act | STAT3 act
Cc1cc(S(N)(=O)=O)ccc1N=Cc1c(O)n(-c2ccccc2)c(=O)[nH]c1=O | 1.3 | 0.5 | 1.2 | 97.8 | 19.7 | 102.1
Cc1[nH]c2ccccc2c1C(=O)C(=O)N1CCC2(CC1)OCCO2 | 1.02 | -8.4 | 5.5 | 104.9 | 16.6 | 99.4
O=C(COc1ccccc1)N1CCN(Cc2c[nH]c3ccccc23)CC1 | 1.06 | 5.3 | -22.5 | 95.6 | -3.1 | 125.3
CC1=NN(c2ccccc2)C(=O)/C1=C/c1c(O)[nH]c(=S)[nH]c1=O | 1.13 | 11.2 | -38.8 | 86.0 | -2.7 | 146.4*
C=CCNC(=S)/N=C/c1c(O)[nH]c(=O)[nH]c1=O | 0.97 | 3.8 | -0.6 | 96.5 | 2.6 | 100.2
COc1ccc(-n2c(/C=C3\C(=O)Nc4ccccc43)nc3ccccc3c2=O)cc1 | 0.93 | -1.6 | 17.6 | 101.0 | -11.4 | 87.2
Cc1ccc(CN2C3CCCC2CC(NC(=S)NCc2ccccc2)C3)cc1 (stereo not given) | 0.83 | -3.8 | 7.4 | 101.4 | 1.9 | 98.3
NC(=O)CN1C2CCC1CC(NC(=O)C1CC1)C2 (stereo not given) | 1.05 | -6.5 | 14.1 | 105.9 | 12.7 | 92.5
Cn1cccc1/C=C1/C(=O)NC(=O)N(Cc2ccccc2)C1=O | 2.97 | -6.9 | -38.4 | 106.2 | -25.4 | 135.4*
COc1ccc(-c2cc(=Nc3cccc(C(=O)O)c3)c3cc(C)ccc3o2)cc1 | 2.25 | -41.8 | 19.3 | 136.0* | 138.6* | 89.8
CNC(=O)c1cccn(Cc2ccc(C(F)(F)F)cc2)c1=O | 2.22 | 37.1* | 46.3* | 64.9 | -4.5 | 63.5
CCN(CC)P(=O)(c1n(CC)cc[n+]1CC)N(CC)CC | 1.09 | -3.3 | -0.4 | 100.7 | 3.7 | 101.6
CC(C)C/C(=N/O)c1c[nH]c2ccccc12 | 0.91 | 8.1 | -31.5 | 92.6 | . | 134.4*
CN(C)CP(=O)(O)CN(C)C=O | 1.17 | -3.4 | 9.2 | 103.0 | -3.4 | 96.0
CSc1ncc(/C=C2/C(=O)NC(=O)N(c3ccc(Cl)cc3)C2=O)cn1 | 1.3 | 0.7 | -3.4 | 98.2 | 6.6 | 105.8
O=C1Nc2ccccc2/C1=C/c1cnc[nH]1 | 0.6 | -18.8 | 56.7* | 116.9 | 1.1 | 57.7
Cc1cc(C(=O)N=Nc2c(O)n(C)c3ccccc23)c(C)o1 | 2.25 | -32.6 | 11.4 | 129.0* | 76.0 | 90.0
O=C(NC1CONC1=O)OCC(Cl)(Cl)Cl (stereo not given) | 1.14 | -2.8 | -2.8 | 102.1 | -7.0 | 103.5
O=c1[nH]c(=S)[nH]c(O)c1N=Nc1cc2c(cc1[N+](=O)[O-])OCO2 | 1.13 | 4.1 | 8.4 | 95.0 | -13.0 | 99.5
Cc1cccc(N/N=C(\C(N)=O)C2=NC(C)(C)Cc3ccccc32)c1 | 1.27 | 4.0 | 5.3 | 96.5 | -10.5 | 98.7
Cc1cc(C)cc(N2C(=O)NC(=O)/C(=C\c3cc(C)n(C)c3C)C2=O)c1 | 1.45 | -1.4 | 35.4 | 100.0 | 4.4 | 74.6
CCN(CC)C(=O)c1ccc(NC(=O)Nc2ccccc2F)cc1 | 1.61 | 61.6* | 85.8* | 42.3 | 121.3 | 31.5
CN1CC(C(=O)c2ccccc2)C(C(=O)c2ccccc2)C1 (stereo not given) | 4.33* | -27.5 | -2.7 | 124.8 | 81.6 | 109.0
COc1ccc(CCn2c(O)c(C=NCc3ccc4c(c3)OCO4)c(=O)[nH]c2=O)cc1OC | 1 | -47.4 | -16.7 | 143.3* | 14.5 | 117.1
CN1C(=O)C(Cc2c[nH]c3ccccc23)C(=O)N(C)C1=O | 1.16 | 8.9 | -66.3 | 91.8 | 9.9 | 158.9*
SMILES | NF-kB expr up | STAT1 blocker | STAT3 blocker | STAT1 act | APP 5'UTR act | STAT3 act
O=c1c2ccccc2nc(CSc2ncnc3nc[nH]c23)n1-c1ccccc1 | 3.88* | -3.8 | 5.6 | 103.5 | 6.5 | 98.8
O=C(c1ccc(Br)cc1)C12CN3CN(CN(C3)C1)C2 | 14.1* | -4.7 | 5.3 | 103.3 | 24.2 | 96.9
COc1ccc(-n2c(C)cc(C(=O)C[N+]34CCN(CC3)CC4)c2C)cc1 | 1.01 | 0.5 | 8.1 | 97.7 | 13.4 | 98.5
NC(=S)/N=C/c1c(O)[nH]c(=O)[nH]c1=O | 3.4* | -0.1 | 2.6 | 99.0 | 23.9 | 100.8
CC(=O)C1C2c3ccccc3O[C@@]1(C)N=c1s/c(=C/c3ccoc3)c(=O)n12 (stereo not given in full) | 1.02 | 13.4 | -1.6 | 88.2 | -6.0 | 105.6
CC(=O)CC(=O)C1C(=O)N(C)C(=O)N(C)C1=O | 1.28 | -0.1 | -6.6 | 98.7 | -0.7 | 106.6
O=c1[nH]c(=S)[nH]c(O)c1N=Nc1ccc2c(c1)OCO2 | 1.23 | -30.8 | 5.3 | 129.6* | 40.2 | 96.1
CCCCCCOc1ccc(CN2CCN(C)CC2)cc1 | 1.05 | -10.5 | 18.6 | 109.6 | 143.9* | 88.5
COc1ccc(OCC(=O)N2CCN(Cc3c[nH]c4ccccc34)CC2)cc1 | 1.03 | 6.0 | -34.9 | 94.5 | -8.6 | 135.1*
Cc1cccc(N2C(=O)NC(=O)/C(=C/c3cc4c(cc3[N+](=O)[O-])OCO4)C2=O)c1 | 1.21 | 7.5 | 8.4 | 92.5 | 11.5 | 103.2
CC1=NN(c2ccccc2)C(=O)C1/C=C1/C(=O)NC(=O)N(c2cc(C)cc(C)c2)C1=O (stereo not given) | 1.45 | 5.1 | -43.6 | 95.3 | 3.2 | 144.3*
COCCNP(=O)(c1ccccc1)c1nc2ccccc2s1 (stereo not given) | 0.73 | 0.5 | -7.7 | 99.6 | 7.8 | 112.1
CN1CCN(C(=O)COc2ccc(-c3nc4ccccc4s3)cc2)CC1 | 4.34* | 48.6* | 85.2* | 55.4 | 135.3* | 28.4
CC(/C=N/NC(=O)c1n[nH]c2c1CCC2)=C\c1ccccc1 | 6.88* | -23.8 | -31.9 | 121.8 | -94.3 | 127.0
CC1=NN(c2ccccc2)C(=O)C1/C=C1/C(=O)NC(=O)N(c2cccc(C)c2)C1=O (stereo not given) | 1.24 | -5.0 | -50.3 | 104.6 | 6.8 | 150.5*
Fc1ccc(Cn2nnnc2C(c2ccc(F)cc2)N2CC=C(c3ccc(F)cc3)CC2)cc1 (stereo not given) | 1.12 | 0.8 | 7.2 | 99.3 | 2.6 | 94.7
CC(C)NS(=O)(=O)c1ccc(OCC(=O)N2CCN(C)CC2)cc1 | 1.16 | 1.1 | 10.6 | 99.0 | -4.2 | 98.3
Cc1ccc(-n2c(O)c(C=Nc3ccccc3N)c(=O)[nH]c2=O)cc1C | 2.68 | -40.1 | -1.4 | 136.6* | 135.2* | 104.3
CN1C(=O)C(Cc2cccc3ccccc23)C(=O)N(C)C1=O | 0.8 | 2.1 | 0.8 | 98.0 | 20.3 | 101.0
NCCc1nc2ccccc2s1 | 1.09 | 4.9 | -33.1 | 97.0 | 3.5 | 133.3*
Cc1cc(C(=O)CS(=O)(=O)c2ccccc2)cc(C)c1OC(=O)N(C)C | 1.96 | -27.0 | 0.1 | 123.9 | 50.0 | 101.0
